Results of several laboratories.
Target: Rho-associated protein kinase 2 (ROCK2, Homo sapiens, UniProt O75116)

SMILES | effect on | method | concentration | remaining binding
O=C(N[C@H]1CCCCC/C=C\C2C[C@@]2(C(=O)O)NC(=O)[C@@H]2C[C@@H](Oc3ccncc3)CN2C1=O)OC1CCCC1 (stereo partly shown) | binding | competition with immobilised ligand | 1 µM | 100%
O=C(c1ccc(Nc2ncc(Cl)c(-c3ccc(Cl)s3)n2)cc1)N1CCC(N2CCCC2)CC1 | binding | competition with immobilised ligand | 1 µM | 4.3%
CN(c1nccc(-c2cnn3ncccc23)n1)C1CC1 | binding | – | 1 µM | 100%
CNC(=O)Nc1ccc2c(c1)CC[C@@]21OC(=O)N(CC(=O)N(Cc2ccc(F)cc2)[C@@H](C)C(F)(F)F)C1=O | cell-free assay | competition with immobilised ligand | 1 µM | 96%
COc1ncc2cc3ccccc3nc2c1C#N | cell-free assay | competition with immobilised ligand | 5 µM | 98%
Cc1cc(-n2nc(Cc3cc(F)cc(C(F)(F)F)c3)nc2C)ccc1C(N)=O | cell-free assay | competition with immobilised ligand | 1 µM | 96%
O=C(NCCCN1CCOCC1)c1ccc(Nc2nccc(-c3cc4ccccc4s3)n2)cc1 | binding | competition with immobilised ligand | 1 µM | 46%
CC1=C(C#N)C(c2ccc3c(c2)c(NC(=O)c2ccccc2C)nn3C)C(C#N)=C(C)N1 | cell-free assay | competition with immobilised ligand | 1 µM | 93%
FC(F)(F)Oc1cccc(-c2cnc3ccc(-c4ccncc4)nn23)c1 | binding | competition with immobilised ligand | 5 µM | 42%
Cc1nc(N2CC[C@@H](O)C2)ncc1-c1cc(C(F)(F)F)cc2[nH]ncc12 | binding | competition with immobilised ligand | 1 µM | 77%
F[C@@H]1CCN(c2nccc(-c3cnn4ncccc34)n2)C1 | binding | – | 1 µM | 100%
CNC(=O)[C@@H]1CC[C@@H](n2c(-c3ccc4cnccc4c3)nc3ccc(C(=O)NCc4cccc(C(N)=O)c4)cc32)C1 | binding | competition with immobilised ligand | 1 µM | 100%
N[C@@H]1CCN(c2nccc(-c3cnn4ncccc34)n2)C1 | binding | – | 1 µM | 100%
C[C@@H](c1ccc(-n2cnc3c(N)ncnc32)cc1)N1CCc2nn(C)c(Cc3ccccc3)c2C1=O | binding | competition with immobilised ligand | 0.1 µM | 77%
O=C(Nc1c[nH]nc1C(=O)NC1CCNCC1)c1cc(F)cc(F)c1 | binding | competition with immobilised ligand | 1 µM | 88%
CC1CCCN1c1nccc(-c2cnn3ncccc23)n1 (stereo not shown) | binding | – | 1 µM | 100%
